Results taken from ChEMBL document CHEMBL1156240, “Papyriferic acid derivatives as reversal agents of multidrug resistance in cancer cells” (Bioorg Med Chem, 2010).

Columns and labels:
[1] = Cytotoxicity against human multidrug-resistant KB-C2 cells after 48 hrs by MTT assay; format: functional, cell-based; details: KB-C2, 48 h
Outline: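 Seeded 5 × 10³ cells/well, preincubated 24 h, then compounds at 2, 10, 50, 100 µg/mL in medium (0.5% DMSO final) for 48 h. MTT 0.5 mg/mL for 4 h, formazan dissolved in DMSO, OD 540 nm; IC50 relative to vehicle controls.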

KB = test: Cytotoxicity against human KB cells after 48 hrs by MTT assay; format: functional, cell-based

| Compound | IC50 [1] | IC50 (KB) |
| --- | --- | --- |
| CCCNC(=O)CC(=O)O[C@@H]1CC[C@]2(C)[C@H]3C[C@@H](OC(C)=O)[C@@H]4[C@@H]([C@]5(C)CC[C@H](C(C)(C)O)O5)CC[C@@]4(C)[C@]3(C)CC[C@H]2C1(C)C | 40.8 µM | 46.1 µM |
| CC(=O)O[C@@H]1C[C@@H]2[C@@]3(C)CC[C@@H](OC(=O)CC(=O)OCC(C)C)C(C)(C)[C@@H]3CC[C@@]2(C)[C@]2(C)CC[C@H]([C@]3(C)CC[C@H](C(C)(C)O)O3)[C@@H]12 | > 100 µM | 33.3 µM |
| CCCCCNC(=O)CC(=O)O[C@@H]1CC[C@]2(C)[C@H]3C[C@@H](OC(C)=O)[C@@H]4[C@@H]([C@]5(C)CC[C@H](C(C)(C)O)O5)CC[C@@]4(C)[C@]3(C)CC[C@H]2C1(C)C | 38.3 µM | 38.3 µM |
| CCCCCCOC(=O)CC(=O)O[C@@H]1CC[C@]2(C)[C@H]3C[C@@H](OC(C)=O)[C@@H]4[C@@H]([C@]5(C)CC[C@H](C(C)(C)O)O5)CC[C@@]4(C)[C@]3(C)CC[C@H]2C1(C)C | > 100 µM | 70.7 µM |
| CCCCCCCCOC(=O)CC(=O)O[C@@H]1CC[C@]2(C)[C@H]3CC[C@@H]4[C@@H]([C@]5(C)CC[C@H](C(C)(C)O)O5)CC[C@@]4(C)[C@]3(C)CC[C@H]2C1(C)C | > 100 µM | > 100 µM |
| CCCCCCCCCNC(=O)CC(=O)O[C@@H]1CC[C@]2(C)[C@H]3C[C@@H](OC(C)=O)[C@@H]4[C@@H]([C@]5(C)CC[C@H](C(C)(C)OC(=O)C(=O)NCCCCCCCCC)O5)CC[C@@]4(C)[C@]3(C)CC[C@H]2C1(C)C | > 100 µM | > 100 µM |
| CC(C)OC(=O)CC(=O)O[C@@H]1CC[C@]2(C)[C@H]3CC[C@@H]4[C@@H]([C@]5(C)CC[C@H](C(C)(C)O)O5)CC[C@@]4(C)[C@]3(C)CC[C@H]2C1(C)C | > 100 µM | > 100 µM |
| CC(=O)O[C@@H]1C[C@@H]2[C@@]3(C)CC[C@@H](OC(=O)CC(=O)NC(C)(C)C)C(C)(C)[C@@H]3CC[C@@]2(C)[C@]2(C)CC[C@H]([C@]3(C)CC[C@H](C(C)(C)OC(=O)C(=O)NC(C)(C)C)O3)[C@@H]12 | > 100 µM | > 100 µM |
| CC(=O)O[C@@H]1C[C@@H]2[C@@]3(C)CC[C@@H](OC(=O)CC(=O)OCc4ccccc4)C(C)(C)[C@@H]3CC[C@@]2(C)[C@]2(C)CC[C@H]([C@]3(C)CC[C@H](C(C)(C)O)O3)[C@@H]12 | > 100 µM | 43.7 µM |
| CCCCCCOC(=O)CC(=O)O[C@@H]1CC[C@]2(C)[C@H]3CC[C@@H]4[C@@H]([C@]5(C)CC[C@H](C(C)(C)O)O5)CC[C@@]4(C)[C@]3(C)CC[C@H]2C1(C)C | > 100 µM | > 100 µM |
| C=CCOC(=O)CC(=O)O[C@@H]1CC[C@]2(C)[C@H]3C[C@@H](OC(C)=O)[C@@H]4[C@@H]([C@]5(C)CC[C@H](C(C)(C)O)O5)CC[C@@]4(C)[C@]3(C)CC[C@H]2C1(C)C | 48.3 µM | 34.8 µM |
| CCOC(=O)CC(=O)O[C@@H]1CC[C@]2(C)[C@H]3CC[C@@H]4[C@@H]([C@]5(C)CC[C@H](C(C)(C)O)O5)CC[C@@]4(C)[C@]3(C)CC[C@H]2C1(C)C | > 100 µM | > 100 µM |
| CC(C)COC(=O)CC(=O)O[C@@H]1CC[C@]2(C)[C@H]3CC[C@@H]4[C@@H]([C@]5(C)CC[C@H](C(C)(C)O)O5)CC[C@@]4(C)[C@]3(C)CC[C@H]2C1(C)C | > 100 µM | 97 µM |
| COc1ccc(OC)c(NC(=O)CC(=O)O[C@@H]2CC[C@]3(C)[C@H]4C[C@@H](OC(C)=O)[C@@H]5[C@@H]([C@]6(C)CC[C@H](C(C)(C)O)O6)CC[C@@]5(C)[C@]4(C)CC[C@H]3C2(C)C)c1 | > 100 µM | > 100 µM |
| CCCCCOC(=O)CC(=O)O[C@@H]1CC[C@]2(C)[C@H]3CC[C@@H]4[C@@H]([C@]5(C)CC[C@H](C(C)(C)O)O5)CC[C@@]4(C)[C@]3(C)CC[C@H]2C1(C)C | > 100 µM | > 100 µM |
| COc1cc2c(c(OC)c1OC)-c1ccc(OC)c(=O)cc1[C@@H](NC(C)=O)CC2 [COLCHICINE] | 10.9 µM | – |
| CC(=O)O[C@@H]1C[C@@H]2[C@@]3(C)CC[C@@H](OC(=O)CC(=O)Nc4ccccc4)C(C)(C)[C@@H]3CC[C@@]2(C)[C@]2(C)CC[C@H]([C@]3(C)CC[C@H](C(C)(C)O)O3)[C@@H]12 | 26.2 µM | 28.3 µM |
| CCCCOC(=O)CC(=O)O[C@@H]1CC[C@]2(C)[C@H]3C[C@@H](OC(C)=O)[C@@H]4[C@@H]([C@]5(C)CC[C@H](C(C)(C)O)O5)CC[C@@]4(C)[C@]3(C)CC[C@H]2C1(C)C | > 100 µM | 40.8 µM |
| CCCCCCCOC(=O)CC(=O)O[C@@H]1CC[C@]2(C)[C@H]3C[C@@H](OC(C)=O)[C@@H]4[C@@H]([C@]5(C)CC[C@H](C(C)(C)O)O5)CC[C@@]4(C)[C@]3(C)CC[C@H]2C1(C)C | > 100 µM | > 100 µM |
| CCCCCNC(=O)CC(=O)O[C@@H]1CC[C@]2(C)[C@H]3C[C@@H](OC(C)=O)[C@@H]4[C@@H]([C@]5(C)CC[C@H](C(C)(C)OC(=O)C(=O)NCCCCC)O5)CC[C@@]4(C)[C@]3(C)CC[C@H]2C1(C)C | > 100 µM | > 100 µM |
| CCCCCCCCOC(=O)CC(=O)O[C@@H]1CC[C@]2(C)[C@H]3C[C@@H](OC(C)=O)[C@@H]4[C@@H]([C@]5(C)CC[C@H](C(C)(C)O)O5)CC[C@@]4(C)[C@]3(C)CC[C@H]2C1(C)C | > 100 µM | > 100 µM |
| CCCCCOC(=O)CC(=O)O[C@@H]1CC[C@]2(C)[C@H]3C[C@@H](OC(C)=O)[C@@H]4[C@@H]([C@]5(C)CC[C@H](C(C)(C)O)O5)CC[C@@]4(C)[C@]3(C)CC[C@H]2C1(C)C | > 100 µM | 45.4 µM |
| CCCOC(=O)CC(=O)O[C@@H]1CC[C@]2(C)[C@H]3CC[C@@H]4[C@@H]([C@]5(C)CC[C@H](C(C)(C)O)O5)CC[C@@]4(C)[C@]3(C)CC[C@H]2C1(C)C | > 100 µM | 60.3 µM |
| COc1ccc(CCN(C)CCCC(C#N)(c2ccc(OC)c(OC)c2)C(C)C)cc1OC (centres undefined) | > 100 µM | – |
| CCCCCCCOC(=O)CC(=O)O[C@@H]1CC[C@]2(C)[C@H]3CC[C@@H]4[C@@H]([C@]5(C)CC[C@H](C(C)(C)O)O5)CC[C@@]4(C)[C@]3(C)CC[C@H]2C1(C)C | > 100 µM | > 100 µM |
| CC(=O)O[C@@H]1C[C@@H]2[C@@]3(C)CC[C@@H](OC(=O)CC(=O)NCc4ccccc4)C(C)(C)[C@@H]3CC[C@@]2(C)[C@]2(C)CC[C@H]([C@]3(C)CC[C@H](C(C)(C)O)O3)[C@@H]12 | 33.2 µM | 31.9 µM |
| CCCCCCCCCNC(=O)CC(=O)O[C@@H]1CC[C@]2(C)[C@H]3C[C@@H](OC(C)=O)[C@@H]4[C@@H]([C@]5(C)CC[C@H](C(C)(C)O)O5)CC[C@@]4(C)[C@]3(C)CC[C@H]2C1(C)C | > 100 µM | 42.8 µM |
| CC(=O)O[C@@H]1C[C@@H]2[C@@]3(C)CC[C@@H](OC(=O)CC(=O)OC(C)C)C(C)(C)[C@@H]3CC[C@@]2(C)[C@]2(C)CC[C@H]([C@]3(C)CC[C@H](C(C)(C)O)O3)[C@@H]12 | > 100 µM | 74.6 µM |
